Assay [1] deals with Cyclin-dependent kinase 2 (Homo sapiens, UniProt P24941). The experiment in a line: Inhibition of human N-terminal hexahistidine-tagged CDK2 expressed in baculovirus infected Sf21 cells using histone H1 as substrate after 10 mins in presence of [gamma-32P]-ATP.
Assay [2] can be described thus: Cytotoxicity against human H460 cells assessed as growth inhibition after 24 to 48 hrs by CCK8 assay. The format is functional, cell-based. The following applies: NCI-H460. Put shortly:
(§1)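 CCK8 proliferation assay: 1-5 × 10³ cells per well grew for 12 h, then were exposed to increasing compound concentrations in 10% FBS for 24 or 48 h. CCK8 dye was added for 1-2 h and plates were read on a multilabel counter. Percent inhibition or IC₅₀ was calculated against DMSO-treated control wells.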
Background: Tetrazolium dyes change colour on reduction, which living cells bring about.

Assay [3] concerns MCF7. The experiment in a line: Cytotoxicity against human MCF7 cells assessed as growth inhibition after 24 to 48 hrs by CCK8 assay. The format is functional, cell-based. Put shortly: as §1
In assay [4] the test system is A549. Description: Cytotoxicity against human A549 cells assessed as growth inhibition after 24 to 48 hrs by CCK8 assay. The format is functional, cell-based. A digest of the protocol: as §1
In assay [5] the test system is A549. The experiment in a line: Cell cycle arrest in human A549 cells assessed as accumulation at G0/G1 phase after 36 hrs by propidium iodide staining-based FACS flow cytometric analysis. The format is functional. A general note: In flow cytometry, cells or beads pass a laser one at a time.
The test system of assay [6] is A549. The experiment in a line: Cell cycle arrest in human A549 cells assessed as accumulation at subG0 phase at 2 uM after 36 hrs by propidium iodide staining-based FACS flow cytometric analysis relative to control. Type of assay: functional.
For assay [7], the system named is A549. Description: Cell cycle arrest in human A549 cells assessed as accumulation at S phase at 2 uM after 36 hrs by propidium iodide staining-based FACS flow cytometric analysis (reference value: 40.84%). Type of assay: functional.
Assay [8] deals with A549. The experiment in a line: Cell cycle arrest in human A549 cells assessed as accumulation at G2/M phase at 2 uM after 36 hrs by propidium iodide staining-based FACS flow cytometric analysis (reference value: 2.09%). The format is functional.
Assay [9] has as its system A549. The experiment in a line: Cell cycle arrest in human A549 cells assessed as accumulation at G0/G1 phase at 2 uM after 36 hrs by propidium iodide staining-based FACS flow cytometric analysis (reference value: 57.07%). Type of assay: functional.
Assay [10] deals with A549. Description: Cell cycle arrest in human A549 cells assessed as accumulation at subG0 phase at 1 uM after 36 hrs by propidium iodide staining-based FACS flow cytometric analysis relative to control. The format is functional.
Assay [11] relates to A549. The experiment in a line: Cell cycle arrest in human A549 cells assessed as accumulation at S phase at 1 uM after 36 hrs by propidium iodide staining-based FACS flow cytometric analysis (reference value: 40.84%). Type of assay: functional.
Assay [12] concerns A549. The experiment in a line: Cell cycle arrest in human A549 cells assessed as accumulation at G2/M phase at 1 uM after 36 hrs by propidium iodide staining-based FACS flow cytometric analysis (reference value: 2.09%). Type of assay: functional.
Assay [13] concerns A549. Description: Cell cycle arrest in human A549 cells assessed as accumulation at G0/G1 phase at 1 uM after 36 hrs by propidium iodide staining-based FACS flow cytometric analysis (reference value: 57.07%). Type of assay: functional.
The test system of assay [14] is A549. Description: Cell cycle arrest in human A549 cells assessed as accumulation at subG0 phase at 0.5 uM after 36 hrs by propidium iodide staining-based FACS flow cytometric analysis relative to control. The format is functional.
The subject of assay [15] is A549. Description: Cell cycle arrest in human A549 cells assessed as accumulation at S phase at 0.5 uM after 36 hrs by propidium iodide staining-based FACS flow cytometric analysis (reference value: 40.84%). The format is functional.
The subject of assay [16] is A549. Description: Cell cycle arrest in human A549 cells assessed as accumulation at G2/M phase at 0.5 uM after 36 hrs by propidium iodide staining-based FACS flow cytometric analysis (reference value: 2.09%). Type of assay: functional.
For assay [17], the target named is Epidermal growth factor receptor (Homo sapiens, UniProt P00533). The experiment in a line: Inhibition of human C-terminal EGFR tyrosine kinase domain.
Assay [18] deals with Vascular endothelial growth factor receptor 2 (Homo sapiens, UniProt P35968). The experiment in a line: Inhibition of human VEGFR2 tyrosine kinase domain (Asp807 to Val1356) using poly-(Glu4-Tyr) as substrate incubated for 15 mins prior to ATP addition measured after 40 mins by DELFIA.
In assay [19] the target is Cyclin-dependent kinase 7 (Homo sapiens, UniProt P50613). Description: Inhibition of CDK7 (unknown origin) using histone H1 as substrate after 10 mins in presence of [gamma-32P]-ATP. A digest of the protocol:
(§2)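 Radiometric kinase reaction in 50 mM Tris-HCl with ATP plus γ-³²P ATP, 10 mM MgCl₂, 5 mM DTT and histone H1 substrate. It ran 10 min with inhibitor and was stopped with 30% phosphoric acid. Mixtures were spotted on P81 paper and washed five times with 10 mM Tris-HCl (pH 8.0)/0.1 M NaCl. Spot radioactivity was imaged, and IC₅₀ was the concentration giving 50% inhibition.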

The target in assay [20] is Cyclin-dependent kinase 6 (Homo sapiens, UniProt Q00534). Description: Inhibition of CDK6 (unknown origin) using histone H1 as substrate after 10 mins in presence of [gamma-32P]-ATP. Put shortly: as §2
In assay [21] the target is Cyclin-dependent kinase 5 (Homo sapiens, UniProt Q00535). Description: Inhibition of CDK5 (unknown origin) using histone H1 as substrate after 10 mins in presence of [gamma-32P]-ATP. Put shortly: as §2
Assay [22] deals with Cyclin-dependent kinase 1 (Homo sapiens, UniProt P06493). Description: Inhibition of CDK1 (unknown origin) using histone H1 as substrate after 10 mins in presence of [gamma-32P]-ATP. Put shortly:
as §2

The target of assay [23] is Cyclin-dependent kinase 4 (Homo sapiens, UniProt P11802). The experiment in a line: Inhibition of CDK4 (unknown origin) using histone H1 as substrate after 10 mins in presence of [gamma-32P]-ATP. A digest of the protocol: as §2
Assay [24] deals with A549. Description: Cell cycle arrest in human A549 cells assessed as accumulation at G0/G1 phase at 0.5 uM after 36 hrs by propidium iodide staining-based FACS flow cytometric analysis (reference value: 57.07%). The format is functional.

Our source for the IC50 and Activity values is ChEMBL document CHEMBL2424530, “Synthesis, biological evaluation and molecular docking studies of pyrazole derivatives coupling with a thiourea moiety as novel CDKs inhibitors” (Eur J Med Chem, 2013).

Bounds are passed on as bounds.

Chain of Vascular endothelial growth factor receptor 2 (P35968 whole entry, the tested form may be a part): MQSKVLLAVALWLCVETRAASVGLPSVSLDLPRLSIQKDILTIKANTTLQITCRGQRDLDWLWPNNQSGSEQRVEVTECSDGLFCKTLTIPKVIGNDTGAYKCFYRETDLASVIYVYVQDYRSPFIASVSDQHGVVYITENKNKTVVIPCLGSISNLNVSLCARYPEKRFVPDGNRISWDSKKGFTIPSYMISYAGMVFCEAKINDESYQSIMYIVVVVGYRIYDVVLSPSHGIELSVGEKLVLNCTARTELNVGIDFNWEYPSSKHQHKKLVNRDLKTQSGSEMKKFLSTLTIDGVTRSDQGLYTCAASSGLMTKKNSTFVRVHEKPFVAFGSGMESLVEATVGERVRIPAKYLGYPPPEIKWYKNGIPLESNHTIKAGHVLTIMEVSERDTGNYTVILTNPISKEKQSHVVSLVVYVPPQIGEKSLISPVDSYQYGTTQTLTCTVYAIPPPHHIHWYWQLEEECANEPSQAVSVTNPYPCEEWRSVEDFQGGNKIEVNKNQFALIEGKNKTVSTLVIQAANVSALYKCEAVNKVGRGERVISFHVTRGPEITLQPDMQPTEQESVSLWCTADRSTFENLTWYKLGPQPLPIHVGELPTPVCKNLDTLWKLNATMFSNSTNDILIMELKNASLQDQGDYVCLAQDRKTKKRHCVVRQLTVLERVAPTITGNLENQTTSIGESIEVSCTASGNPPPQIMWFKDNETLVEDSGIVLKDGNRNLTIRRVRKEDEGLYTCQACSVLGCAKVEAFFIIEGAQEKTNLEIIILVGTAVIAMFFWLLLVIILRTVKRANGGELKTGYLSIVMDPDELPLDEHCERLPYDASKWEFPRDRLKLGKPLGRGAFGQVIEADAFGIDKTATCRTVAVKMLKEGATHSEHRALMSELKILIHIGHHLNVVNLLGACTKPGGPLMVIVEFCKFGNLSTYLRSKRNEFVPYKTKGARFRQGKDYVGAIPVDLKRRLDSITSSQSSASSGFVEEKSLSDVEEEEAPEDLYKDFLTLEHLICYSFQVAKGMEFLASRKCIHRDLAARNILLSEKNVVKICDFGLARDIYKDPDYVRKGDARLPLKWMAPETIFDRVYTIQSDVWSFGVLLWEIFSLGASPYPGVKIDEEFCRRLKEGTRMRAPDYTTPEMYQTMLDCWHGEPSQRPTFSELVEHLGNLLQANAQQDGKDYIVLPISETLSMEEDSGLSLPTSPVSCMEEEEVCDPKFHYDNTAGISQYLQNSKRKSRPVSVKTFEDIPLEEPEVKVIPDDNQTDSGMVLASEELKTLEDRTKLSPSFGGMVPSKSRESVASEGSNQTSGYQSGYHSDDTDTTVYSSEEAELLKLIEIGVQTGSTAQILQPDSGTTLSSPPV
Chain of Cyclin-dependent kinase 1 (P06493 whole entry): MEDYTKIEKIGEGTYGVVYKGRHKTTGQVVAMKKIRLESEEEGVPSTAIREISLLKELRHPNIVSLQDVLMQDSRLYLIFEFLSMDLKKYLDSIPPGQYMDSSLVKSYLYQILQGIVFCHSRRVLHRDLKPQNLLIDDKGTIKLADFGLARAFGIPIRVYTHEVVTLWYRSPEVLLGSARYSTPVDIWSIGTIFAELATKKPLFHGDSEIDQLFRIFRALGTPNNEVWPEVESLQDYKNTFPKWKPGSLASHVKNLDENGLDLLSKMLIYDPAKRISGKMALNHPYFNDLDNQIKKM
Chain of Cyclin-dependent kinase 5 (Q00535 whole entry): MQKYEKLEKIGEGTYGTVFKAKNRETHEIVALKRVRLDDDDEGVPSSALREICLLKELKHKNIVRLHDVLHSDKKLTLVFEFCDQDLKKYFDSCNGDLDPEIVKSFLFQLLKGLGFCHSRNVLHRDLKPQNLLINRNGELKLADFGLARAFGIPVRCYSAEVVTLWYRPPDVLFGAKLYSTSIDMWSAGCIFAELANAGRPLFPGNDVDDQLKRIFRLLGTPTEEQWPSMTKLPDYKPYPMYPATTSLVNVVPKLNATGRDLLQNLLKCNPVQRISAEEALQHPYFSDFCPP
Chain of Cyclin-dependent kinase 7 (P50613 whole entry): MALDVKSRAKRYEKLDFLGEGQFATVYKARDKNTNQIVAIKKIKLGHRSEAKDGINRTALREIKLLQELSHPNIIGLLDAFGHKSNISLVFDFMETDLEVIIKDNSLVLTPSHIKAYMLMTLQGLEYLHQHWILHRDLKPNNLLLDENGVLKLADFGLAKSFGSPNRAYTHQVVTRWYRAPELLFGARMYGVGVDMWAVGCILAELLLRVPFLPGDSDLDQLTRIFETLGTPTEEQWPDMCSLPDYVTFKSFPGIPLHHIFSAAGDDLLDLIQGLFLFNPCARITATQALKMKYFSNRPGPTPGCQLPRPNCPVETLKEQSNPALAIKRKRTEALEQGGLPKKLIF
Chain of Cyclin-dependent kinase 4 (P11802 whole entry): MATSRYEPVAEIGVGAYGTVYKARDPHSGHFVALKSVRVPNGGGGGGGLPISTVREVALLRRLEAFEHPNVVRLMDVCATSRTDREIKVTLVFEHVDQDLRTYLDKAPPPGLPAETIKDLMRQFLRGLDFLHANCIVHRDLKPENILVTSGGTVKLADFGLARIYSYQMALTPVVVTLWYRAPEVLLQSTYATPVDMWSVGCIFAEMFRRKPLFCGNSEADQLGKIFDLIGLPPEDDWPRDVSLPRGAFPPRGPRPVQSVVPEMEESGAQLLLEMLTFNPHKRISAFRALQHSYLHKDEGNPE
Chain of Epidermal growth factor receptor (P00533 whole entry, the tested form may be a part): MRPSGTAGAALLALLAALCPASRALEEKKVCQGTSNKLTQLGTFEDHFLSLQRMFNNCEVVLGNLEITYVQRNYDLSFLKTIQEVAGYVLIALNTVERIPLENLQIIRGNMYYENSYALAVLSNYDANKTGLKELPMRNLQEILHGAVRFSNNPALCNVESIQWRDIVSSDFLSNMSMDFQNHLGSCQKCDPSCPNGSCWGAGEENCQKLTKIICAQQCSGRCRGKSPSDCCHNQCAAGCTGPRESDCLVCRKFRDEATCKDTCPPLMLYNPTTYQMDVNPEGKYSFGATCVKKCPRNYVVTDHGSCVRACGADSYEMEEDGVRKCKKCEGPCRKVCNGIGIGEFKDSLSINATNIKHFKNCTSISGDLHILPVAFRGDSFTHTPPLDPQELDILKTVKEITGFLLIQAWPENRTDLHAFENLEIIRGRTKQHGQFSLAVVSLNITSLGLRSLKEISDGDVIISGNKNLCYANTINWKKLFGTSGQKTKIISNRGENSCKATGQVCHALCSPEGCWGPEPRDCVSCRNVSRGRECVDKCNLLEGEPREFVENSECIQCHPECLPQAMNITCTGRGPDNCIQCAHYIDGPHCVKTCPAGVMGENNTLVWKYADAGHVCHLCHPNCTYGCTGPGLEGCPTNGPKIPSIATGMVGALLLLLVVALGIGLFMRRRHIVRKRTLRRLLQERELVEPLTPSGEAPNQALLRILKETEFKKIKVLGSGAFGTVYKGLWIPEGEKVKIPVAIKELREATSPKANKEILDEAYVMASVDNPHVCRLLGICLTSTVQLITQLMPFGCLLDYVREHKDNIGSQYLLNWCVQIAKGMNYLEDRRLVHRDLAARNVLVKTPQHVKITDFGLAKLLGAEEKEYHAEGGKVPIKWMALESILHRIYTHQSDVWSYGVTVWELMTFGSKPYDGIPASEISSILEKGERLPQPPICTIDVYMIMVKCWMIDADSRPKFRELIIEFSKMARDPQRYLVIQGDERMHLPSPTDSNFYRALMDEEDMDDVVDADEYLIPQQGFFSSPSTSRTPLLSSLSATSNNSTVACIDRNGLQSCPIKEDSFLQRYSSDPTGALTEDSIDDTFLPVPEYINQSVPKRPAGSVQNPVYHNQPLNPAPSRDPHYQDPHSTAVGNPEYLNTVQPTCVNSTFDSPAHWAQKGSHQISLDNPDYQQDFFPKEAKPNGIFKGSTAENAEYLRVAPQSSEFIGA
Chain of Cyclin-dependent kinase 6 (Q00534 whole entry): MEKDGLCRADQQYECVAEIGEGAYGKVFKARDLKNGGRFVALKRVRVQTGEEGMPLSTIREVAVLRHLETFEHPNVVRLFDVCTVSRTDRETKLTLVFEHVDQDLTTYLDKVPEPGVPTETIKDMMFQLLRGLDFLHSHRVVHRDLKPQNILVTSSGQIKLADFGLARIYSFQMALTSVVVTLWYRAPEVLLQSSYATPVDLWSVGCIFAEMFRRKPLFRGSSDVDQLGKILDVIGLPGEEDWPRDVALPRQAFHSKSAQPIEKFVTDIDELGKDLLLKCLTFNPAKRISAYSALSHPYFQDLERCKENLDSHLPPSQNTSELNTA

The IC50 is the concentration needed to halve the response being measured. For `O=C(NC(=S)Nc1ccc(Cl)cc1)c1cn(-c2ccccc2)nc1-c1ccc(F)cc1`, the IC50 worked out at 44 nM in assay [1], 3.09 µM in [2], 5.47 µM in assay [3] and 2990 nM in assay [4].

Consider `O=C(NC(=S)Nc1ccc(F)cc1)c1cn(-c2ccccc2)nc1-c1ccc(F)cc1`, for which the IC50 came to 49 nM in [1], 3.24 µM in assay [2], 5.61 µM in [3] and 3540 nM in assay [4].

Turning to `Cc1ccc(NC(=S)NC(=O)c2cn(-c3ccccc3)nc2-c2ccc(F)cc2)cc1`, the IC50 in assay [1] came out at 43 nM; in assay [2], 2.98 µM; in assay [3] it was 5.44 µM; in [4] it was 2080 nM.

In the case of `Cc1ccc(NC(=S)NC(=O)c2cn(-c3ccccc3)nc2-c2ccccc2)cc1`, the IC50 in assay [1] came out at 69 nM; in assay [2] it was 3.96 µM; in assay [3], 5.9 µM; in [4], 2800 nM.

As for `O=C(NC(=S)Nc1ccc(F)cc1)c1cn(-c2ccccc2)nc1-c1ccccc1`, the IC50 worked out at 75 nM in assay [1], 4.21 µM in assay [2], 6.82 µM in [3] and 3500 nM in [4].

Turning to `COc1ccc(NC(=S)NC(=O)c2cn(-c3ccccc3)nc2-c2ccc(OC)cc2)cc1`, the Activity result in assay [5] was “Dose-dependent effect”; in assay [6] it was 0%; in [7], 28.48%; in assay [8] it was 7.52%; in assay [9] it was 64%; in assay [10] it was 0%. The Activity was found to be 34.48% in assay [11]; 2.99% in assay [12]; 62.53% in assay [13]; 0% in assay [14]; 32.47% in assay [15]; 8.04% in assay [16]. The Activity in assay [24] was 59.49%. Also, the IC50 in assay [17] is above 5 µM; in [18], above 5 µM; in assay [19], 1420 nM; in assay [20], 29 nM; in assay [21], 1090 nM; in assay [22], 522 nM. The 50% inhibitory concentration (IC50) in [23] worked out at 35 nM; in [1] it was 25 nM; in assay [2], 2.57 µM; in assay [3], 4.21 µM; in assay [4], 750 nM.

In the case of `COc1ccc(-c2nn(-c3ccccc3)cc2C(=O)NC(=S)Nc2ccc(Cl)cc2)cc1`, the IC50 in [1] stood at 30 nM; in assay [2] it was 3.01 µM; in [3], 4.76 µM; in assay [4], 1310 nM.

Turning to `COc1ccc(NC(=S)NC(=O)c2cn(-c3ccccc3)nc2-c2ccc(C)cc2)cc1`, the IC50 is above 5 µM in assay [17]; above 5 µM in assay [18]; 1790 nM in assay [19]; 43 nM in assay [20]; 1420 nM in assay [21]; 584 nM in assay [22]. For the same compound, the IC50 in assay [23] was determined as 40 nM; in [1], 47 nM; in [2], 3.24 µM; in assay [3] it was 5.12 µM; in assay [4], 2390 nM.

For `O=C(NC(=S)Nc1ccc(Cl)cc1)c1cn(-c2ccccc2)nc1-c1ccccc1`, the IC50 was 71 nM in assay [1], 4.02 µM in assay [2], 6.23 µM in [3] and 3200 nM in assay [4].

As for `COc1ccc(NC(=S)NC(=O)c2cn(-c3ccccc3)nc2-c2ccc(F)cc2)cc1`, the half-maximal inhibitory concentration (IC50) was above 5 µM in assay [17]; above 5 µM in assay [18]; 1640 nM in assay [19]; 33 nM in [20]; 1180 nM in assay [21]; 569 nM in [22]. Further, the IC50 in assay [23] was 39 nM; in assay [1], 36 nM; in assay [2] it was 2.86 µM; in assay [3] it was 4.89 µM; in assay [4], 1980 nM.

For the compound `Cc1ccc(NC(=S)NC(=O)c2cn(-c3ccccc3)nc2-c2ccc(C)cc2)cc1`, the IC50 in [1] was found to be 52 nM; in [2], 3.76 µM; in assay [3], 5.66 µM; in assay [4], 2830 nM.

For the compound `Cc1ccc(-c2nn(-c3ccccc3)cc2C(=O)NC(=S)Nc2ccc(Cl)cc2)cc1`, the IC50 came out at 63 nM in assay [1], 3.65 µM in [2], 6.21 µM in assay [3] and 3170 nM in [4].

As to `Cc1ccc(-c2nn(-c3ccccc3)cc2C(=O)NC(=S)Nc2ccc(F)cc2)cc1`, the IC50 in [1] was 41 nM; in assay [2] it was 3.98 µM; in assay [3] it was 6.42 µM; in [4], 3420 nM.

Take `COc1ccc(NC(=S)NC(=O)c2cn(-c3ccccc3)nc2-c2ccccc2)cc1`: the IC50 is above 5 µM in assay [17]; above 5 µM in assay [18]; 1880 nM in [19]; 50 nM in [20]; 1500 nM in assay [21]; 610 nM in assay [22]. The IC50 in [23] came out at 42 nM; in assay [1], 56 nM; in assay [2], 3.54 µM; in assay [3] it was 5.46 µM; in [4], 2500 nM.

For `Cn1cnc2c(NCc3ccccc3)nc(NCCO)nc21` [OLOMOUCINE], the figures for the IC50 in assay [2], in assay [3] and in [4] were 132 µM, 142 µM and 130000 nM, respectively.

With `Cc1ccc(NC(=S)NC(=O)c2cn(-c3ccccc3)nc2-c2ccc(Cl)cc2)cc1`, the IC50 in [1] was found to be 42 nM; in assay [2], 3.12 µM; in assay [3] it was 5.98 µM; in [4], 2690 nM.

With `COc1ccc(NC(=S)NC(=O)c2cn(-c3ccccc3)nc2-c2ccc(Cl)cc2)cc1`, the IC50 is above 5 µM in [17]; above 5 µM in [18]; 1650 nM in [19]; 42 nM in assay [20]; 1360 nM in assay [21]; 571 nM in assay [22]. The IC50 in assay [23] was determined as 40 nM; in assay [1], 37 nM; in assay [2] it was 3.01 µM; in assay [3], 5.24 µM; in assay [4], 2270 nM.

Take `O=C(NC(=S)Nc1ccc(Cl)cc1)c1cn(-c2ccccc2)nc1-c1ccc(Cl)cc1`: the IC50 in assay [1] worked out at 58 nM; in [2] it was 3.26 µM; in [3], 5.36 µM; in [4], 3150 nM.

As to `COc1ccc(-c2nn(-c3ccccc3)cc2C(=O)NC(=S)Nc2ccc(C)cc2)cc1`, the IC50 was 29 nM in [1], 2.88 µM in assay [2], 4.63 µM in assay [3] and 1250 nM in [4].

For the compound `COc1ccc(-c2nn(-c3ccccc3)cc2C(=O)NC(=S)Nc2ccc(F)cc2)cc1`, the IC50 in [1] amounted to 32 nM; in assay [2], 3.05 µM; in [3], 4.99 µM; in assay [4], 1430 nM.

On to `O=C(NC(=S)Nc1ccc(F)cc1)c1cn(-c2ccccc2)nc1-c1ccc(Cl)cc1`, for which the IC50 in assay [1] is 59 nM; in assay [2], 3.64 µM; in assay [3], 5.99 µM; in assay [4], 3980 nM.
